Rows were chosen to be rich in hits. Some 3.9% of all compounds tested hit in one or more screens of this group.
HSF1 inhib – HSF1 inhibition; NIH3T3-HGL HSE-luciferase, MG132-induced, luminescence 8 h; stronger effect = lower value; activity change, negative = inhibition, % at 7.5 µM (by protocol); 300,000 tested, 0.77% active;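 active = more than half of replicate wells show activity change below -50%, luminescence cut by over half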;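 note: luciferase reports HSF-1 transcriptional activity via heat shock element; 0% = median of DMSO wells and -100% = zero luminescence signal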
NS3 helicase inh – HCV NS3 helicase inhibition. NS3 helicase DNA unwinding, Cy5 molecular beacon fluorescence. inhibition, % at 10.9 µM. 290,000 tested, 0.56% active. AID 1800;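 active = inhibition above the mean of all tested compounds plus 3 SD, set per campaign, cut at about 35% in these data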;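 note: 0% = DMSO wells and 100% = thioflavine S control wells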
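System: HCV NS3 helicase fragment; control set: DMSO and thioflavine S; technique: Cy5 fluorescence at 0 and 60 min, beacon hairpin quenching; reagent: beacon DNA duplex substrate plus ATP; replicates: singlicate; schedule: 1 h reaction at 25 °C, ATP-initiated; medium: MOPS buffer pH 6.5 with MgCl2, DTT, Tween20, BSA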
HSF1 activator – increases HSF-1 driven luciferase reporter signal | activation, % at 9 µM | NIH3T3-HGL HSF-1 luciferase reporter, MG132, 8 h; 100% = twice DMSO control signal | 300,000 tested, 1.7% active | AID 504408;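 active = mean replicate activation of at least 50% with a set share of replicates each reaching 50%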;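 note: 0% = median of the neutral control wells and 100% = twice that signal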
FID counter – counter-screen for HCV NS3 helicase inhibitors: DNA intercalator displacement; DNA fluorescent intercalator displacement, fluorescence; inhibition, % at 7.9 µM; 290,000 tested, 0.17% active; AID 1845; in the data active = inhibition above about 37%;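 note: 0% = vehicle and 100% = reference compound; higher means more ethidium bromide displaced from hairpin DNA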
HCV core dimer – blocks dimerization of HCV core protein; TR-FRET GST/Flag-core106 dimerization, 1536-well; inhibition, % at 5 µM; 300,000 tested, 0.33% active; AID 1899;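 active = inhibition above the mean of all tested compounds plus 3 SD, set per screening campaign, cut at about 45% in these data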
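assay system = GST-tagged and Flag-tagged HCV core protein residues 1-106 | controls = unlabelled core106 and no-GST-core106 wells | incubation = compound-protein-antibody incubation 4 h at 22.5 °C | probe or stimulus = Eu donor and XL665 acceptor anti-tag antibodies | read-out = % inhibition based on acceptor/donor emission ratio | signal = TR-FRET 671 and 617 nm emission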
HSP90 refold inh – blocks HSP90-mediated luciferase refolding in reticulocyte lysate; Rabbit reticulocyte lysate, luciferase refolding luminescence, 3 h; inhibition, % at 5.6 µM; 290,000 tested, 0.91% active;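 active = inhibition above the screen-wide mean plus 3 SD, computed separately per campaign, cut at about 16% in these data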;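 note: 0% = DMSO wells and 100% = 60 µM geldanamycin wells; inhibitors lower the luminescence because luciferase stays unfolded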
An asterisk follows results filed as active; x = no result given.

SMILES	HSF1 inhib	NS3 helicase inh	HSF1 activator	FID counter	HCV core dimer	HSP90 refold inh
COc1ccccc1N1CCN(C(=O)CSc2nc(C)c(C)c(=O)[nH]2)CC1	2	9	15	-4	-8	-1
COc1cccc(C(=O)Nc2ccc(N(C)C)cc2)c1OC	35	0	71*	8	-3	1
CCOc1ccc(C(=O)N2CCN(S(=O)(=O)c3cccs3)CC2)c(OCC)c1	9	-5	54*	-28	3	1
Cc1cccc(CC(=O)NCCN2CCCCC2)c1	3	8	-8	0	6	7
C#CCOCCOCCOCCNc1nc(N2CCN(C(=O)C(Cc3cc4ccccc4[nH]3)n3cc(C(N)C(C)CC)nn3)CC2)nc(N2CCN(C(=O)C(Cc3cc4ccccc4[nH]3)n3cc(C(N)C(C)CC)nn3)CC2)n1 (stereo unspecified)	-4	-72	-16	38*	1	8
Cc1ccccc1NS(=O)(=O)c1cc(C(=O)N2CCc3ccccc3C2)ccc1C	14	-12	44	-32	8	0
COc1ccc(/C=C2\CCc3c2nc2ccccc2c3C(=O)O)cc1OC	16	14	20	-9	-5	-3
CCOC(=O)CSc1ccc2nnc(-c3ccncc3)n2n1	24	4	55*	-2	0	0
CS(=O)(=O)Nc1cccc(C2=NN(C(=O)c3ccccc3)C(c3cccs3)C2)c1 (stereo unspecified)	8	3	16	-22	10	-1
Cc1c(NC(=O)C(C)OC(=O)c2ccc(NC(=O)CC#N)cc2)c(=O)n(-c2ccccc2)n1C (stereo unspecified)	-2	x	9	x	5	x
NNC(=O)c1cc(Cl)ccc1Cl	-7	5	4	4	-4	1
c1ccc(-c2nnc(NC3=NCCC3)o2)cc1	-1	5	12	-3	-2	17*
CCc1cc2cc3c(cc2nc1SCC(=O)Nc1cc(C)on1)OCO3	-1	10	-10	-4	111*	2
CCn1c(C)c(/C=N/Nc2nc3ccccc3s2)c2ccccc21	14	-4	53*	10	-1	3
Cc1ccc(OCC(=O)Nc2ccc(N3CCN(S(C)(=O)=O)CC3)cc2)cc1C	35	3	61*	-1	4	-3
CC(=O)Nc1cccc(NC(=O)COc2ccc3c(c2)OCO3)c1	26	-11	56*	-10	5	1
CCOC(=O)c1oc2ccc(S(=O)(=O)n3nc(-c4ccccc4)cc3N)cc2c1C	5	24	18	-11	12	3
C#CCOCCOCCOCCNc1nc(N2CCN(C(=O)[C@H](Cc3ccc(O)cc3)n3cc([C@@H](N)CC(C)C)nn3)CC2)nc(N2CCN(C(=O)[C@H](Cc3ccc(O)cc3)n3cc([C@@H](N)CC(C)C)nn3)CC2)n1	-8	-32	-12	57*	-25	8
COc1ccccc1-c1nnc(SC/C(O)=C(\C#N)c2nc3ccccc3[nH]2)n1C1CCCCC1	8	-6	1	-33	24	5
Cc1ccc2c(CN3CCN(S(=O)(=O)/C=C/c4ccccc4)CC3)cc(=O)oc2c1	28	-17	78*	-19	12	-1
COC(=O)CNC(=O)Cn1ccc2ccccc2c1=O	-26	-6	-39	7	-2	-1
COC(=O)c1cccc(NC(=O)c2ccc[n+]([O-])c2)c1	4	-7	7	1	5	-2
CSc1ccc(C2C(C#N)=C(N)N(c3ccccc3)C3=C2C(=O)CCC3)cc1 (stereo unspecified)	22	12	58*	-20	26	6
CCOc1ccc(N(C)S(=O)(=O)c2ccc(C)c(C(=O)OCC(=O)c3c[nH]c4ccccc34)c2)cc1	5	13	16	2	22	2
CCCCCC(=O)NC(=S)Nc1ccc(N2CCOCC2)cc1	19	-3	16	-8	6	1
CCOC(=O)c1c(-c2ccco2)csc1NC(=O)COC(=O)c1cnccn1	9	x	17	x	67*	x
Cc1cc(C(=O)COC(=O)c2ccc(O)cc2)c(C)n1CCc1ccc(F)cc1	9	13	2	-8	6	4
Cc1cc(C)nc(/N=C(\N)C2=C(O)CC(C)(C)CC2=O)n1	0	2	15	-13	1	-1
COc1cc(/C=N\Nc2nc3ccccc3o2)cc(OC)c1OC	12	1	25	-15	-9	-1
COc1ccccc1/C=C(\C)C(=O)c1c(C)cc(C)[nH]c1=O	20	-4	57*	-19	0	0
